Key:
[1] = Selectivity index, ratio of EC50 for agonist activity at human S1P3 receptor expressed in EDG3-Ga15-bla HEK293T cell membranes to EC50 for agonist activity at human S1P1 receptor expressed in CHO cell membranes; assay type: cell-based
In short: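 S1P3/S1P1 ratio of GTPγ[35S] EC50s. Membranes from EDG3-Ga15-bla HEK293T (S1P3) or S1P1/CHO cells, […], 0.2 nM final [35S]GTP. HEPES pH 7.5 buffer with MgCl2, NaCl, EGTA, DTT, GDP, BSA and saponin. 45 min at room temperature, filtration read-out. Each EC50 taken at 50% of the compound's own Ymax.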

Rattus norvegicus [2] = assay: Reduction in circulating lymphocytes in Lewis rat at 1 mg/kg, po after 4 hrs; assay type: functional
In short: (§1)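 Healthy Lewis rats dosed orally with test article as solution or suspension in vehicle, or vehicle alone. Blood drawn at 4 h and 24 h. Circulating lymphocyte percentage measured by hematology analyzer, expressed as reduction versus the vehicle group. Group average, n = 3–4.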

Plasma = assay: Ratio of plasma concentration Lewis rat at 1 mg/kg, po after 4 hrs to plasma concentration Lewis rat at 1 mg/kg, po after 24 hrs; assay type: ADME, organism-based; conditions: in vivo
In short: (§2)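 Lewis rats given 1.0 mg/kg orally as solution or suspension in vehicle. Plasma drug concentration measured in blood drawn at 4 h and 24 h; 4 h/24 h ratio taken from these values.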

[3] = target: Sphingosine 1-phosphate receptor 3 (Homo sapiens, UniProt Q99500); assay: Agonist activity at human S1P3 receptor expressed in EDG3-Ga15-bla HEK293T cell membranes assessed as stimulation of [35S]GTPgamma binding incubated for 45 mins by liquid scintillation counting method; design: species or system HEK-293T
Chain of Sphingosine 1-phosphate receptor 3 (Q99500 whole entry): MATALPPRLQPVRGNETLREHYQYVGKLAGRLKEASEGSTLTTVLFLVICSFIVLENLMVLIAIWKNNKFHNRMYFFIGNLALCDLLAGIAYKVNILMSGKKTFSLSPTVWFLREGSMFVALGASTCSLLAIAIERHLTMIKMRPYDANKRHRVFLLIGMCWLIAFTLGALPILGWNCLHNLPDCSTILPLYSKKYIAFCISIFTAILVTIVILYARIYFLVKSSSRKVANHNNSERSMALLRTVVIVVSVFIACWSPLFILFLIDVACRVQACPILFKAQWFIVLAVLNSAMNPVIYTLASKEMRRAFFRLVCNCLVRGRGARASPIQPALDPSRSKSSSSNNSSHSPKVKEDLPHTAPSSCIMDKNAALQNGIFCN
In short: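 Membranes from S1P1/CHO cells (S1P1) or EDG3-Ga15-bla HEK293T cells (S1P3), final protein […], with 3-fold compound dilutions. Buffer: 20 mM HEPES pH 7.5, 10 mM MgCl2, 150 mM NaCl, 1 mM EGTA, 1 mM DTT, GDP, 0.1% fatty acid free BSA, saponin. [35S]GTP 0.2 nM final. Room temperature, 45 min. Filtered, washed with water, dried 60 °C. EC50 taken at 50% of each compound's Ymax.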

[4] = Plasma concentration Lewis rat at 1 mg/kg, po after 4 hrs; assay type: ADME, organism-based; in short: as §2
Rattus norvegicus [5] = assay: Reduction in circulating lymphocytes in Lewis rat at 1 mg/kg, po after 24 hrs; assay type: functional; in short: as §1
[6] = Plasma concentration Lewis rat at 1 mg/kg, po after 24 hrs; assay type: ADME, organism-based; in short: as §2

Ratio (Plasma): 22
EC50 [3]: 8.2 µM
concentration at 4 h [4]: 686 nM
concentration at 24 h [6]: 31 nM
SMILES: CC(C)c1c(-c2nc(-c3ccc(CN4CC(C(=O)O)C4)cc3)no2)noc1-c1ccccn1
Ratio EC50 [1]: 8200
inhibition in vivo at 1 mg/kg (Rattus norvegicus [2]): 84%
inhibition in vivo at 1 mg/kg (Rattus norvegicus [5]): 64%

— ChEMBL document CHEMBL3792331, “Identification and synthesis of potent and selective pyridyl-isoxazole based agonists of sphingosine-1-phosphate 1 (S1P1)” (Bioorg Med Chem Lett, 2016)
